Test results taken from ChEMBL document CHEMBL5674889, “Enhanced JunD/RSK3 signalling due to loss of BRD4/FOXD3/miR-548d-3p axis determines BET inhibition resistance” (2020).
The source made the active and inactive calls.

Assays:
BT-549 [1] = assay: Antiproliferative activity in human JUND-knockdown BT-549 cells assessed as stronger tumor sphere formation at 1 uM by tumor sphere assay; type: functional, cell-based
BT-549 [2] = assay: Antiproliferative activity in human JUND-knockdown BT-549 cells assessed as cell viability at 1 uM by CellTiter-Glo luminescent cell viability assay; type: functional, cell-based
Method in brief: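 Stable JUND-knockdown (shRNA, puromycin 1.0 μg/ml selection) or JUND-overexpressing clones and vector controls, seeded 3000 cells/well and adhered overnight, then given DMSO or JQ1 (1 μM) for 48 h. Read-out CellTiter-Glo luminescence normalized to DMSO control; triplicates, mean ± SD, one-way ANOVA.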

MDA-MB-231 [3] = assay: Effect on human JUND-knockdown MDA-MB-231 cells assessed as reduction of RSK3 protein expression at 1 uM by Western blot analysis; type: functional, cell-based
Method in brief: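 RSK3 and JunD were probed by western blot in JUND-knockdown or JUND-overexpressing stable clones and their controls, all selected with puromycin 1.0 μg/ml. Antibodies used at 1:1000.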

BT-549 [4] = assay: Antiproliferative activity in human BT-549 cells assessed as inhibition of cell growth at 1 uM by CCK-8 assay; type: functional, cell-based
MDA-MB-231 [5] = assay: Antiproliferative activity in human MDA-MB-231 cells assessed as cell growth in the presence of osimertinib at 1 uM by CellTiter-Glo luminescent cell viability assay; type: functional, cell-based
Method in brief: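 BLBC cells seeded at 3000/well, adhered overnight, then exposed to JQ1 (1 μM) with or without an EGFR inhibitor (1 μM) for 48 h; control and RPS6KA2-shRNA clones tested. Viability by CellTiter-Glo luminescence, background-subtracted and normalized to DMSO-treated control; triplicates, mean ± SD, one-way ANOVA against JQ1 alone.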

MDA-MB-231 [6] = assay: Antiproliferative activity in human FOXD3-knockdown MDA-MB-231 cells co-silenced with shRNA of JUND assessed as cell growth at 1 uM by CCK-8 assay; type: functional, cell-based
BT-549 [7] = assay: Antiproliferative activity in human RPS6KA2-knockdown BT-549 cells assessed as cell viability at 1 uM for 48 hrs by CellTiter-Glo luminescent cell viability assay; type: functional, cell-based
Method in brief: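 CellTiter-Glo viability: stable overexpressing or shRNA clones (puromycin 1.0 μg/ml selection) seeded 3000 cells/well, adhered overnight, then exposed to 1 μM for 48 h. Luminescence is background-subtracted and normalised to DMSO-treated control. Triplicates, mean ± SD, one-way ANOVA. MDA-MB-231 cells are kept in DMEM and BT549 in RPMI-1640, each with 10% FBS.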

[8] = target: T1, Transcription factor JunD (Homo sapiens) (UniProt P17535); assay: Binding affinity of JunD in human BT-549 cells assessed RPS6KA2 expression at 1 uM for 24 hrs by ChIP analysis; type: cell-based
T1 sequence (whole entry): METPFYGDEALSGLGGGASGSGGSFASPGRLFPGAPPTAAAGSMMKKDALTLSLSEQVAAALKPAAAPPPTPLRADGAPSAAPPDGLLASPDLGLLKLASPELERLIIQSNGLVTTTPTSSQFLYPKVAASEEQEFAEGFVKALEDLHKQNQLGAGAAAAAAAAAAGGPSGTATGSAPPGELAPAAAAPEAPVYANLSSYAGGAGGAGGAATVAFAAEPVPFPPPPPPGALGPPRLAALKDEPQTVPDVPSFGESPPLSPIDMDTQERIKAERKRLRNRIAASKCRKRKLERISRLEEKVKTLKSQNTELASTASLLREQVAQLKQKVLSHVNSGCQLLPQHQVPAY

BT-549 [9] = assay: Antiproliferative activity in human JUND-overexpressing BT-549 cells assessed as tumor sphere formation at 1 uM by Tumor sphere assay; type: functional, cell-based
MDA-MB-231 [10] = assay: Antitumor activity against human MDA-MB-231 cells xenografted in BALB/c nude mouse assessed as reduction in tumor weight at 35 mg/kg/day, sc administered every 2 days; type: functional, organism-based; conditions: time 2.0 day
Method in brief: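 Female BALB/c nude mice aged 4–6 weeks received 1 × 10^6 MDA-MB-231 control or knockdown cells subcutaneously, n = 7 per group. Dosing at 35 mg/kg every 2 days began at an average tumour volume of 90 mm3. Tumours were weighed after 25 days.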

Measured: Activity

Cc1sc2c(c1C)C(c1ccc(Cl)cc1)=N[C@@H](CC(=O)OC(C)(C)C)c1nnc(C)n1-2
active: BT-549 [1] | BT-549 [2] | MDA-MB-231 [3] | BT-549 [4] | MDA-MB-231 [5] | MDA-MB-231 [6] | BT-549 [7] | [8] | BT-549 [9] | MDA-MB-231 [10]
